Consider 26 compounds from ChEMBL document CHEMBL1122980, “Stereoselective metabolism of conformational analogues of warfarin by beta-naphthoflavone-inducible cytochrome P-450” (J Med Chem, 1985).

Structures are written as SMILES.

The species named for this series is Rattus norvegicus. The series is described as follows: Rate of metabolism in liver microsomes (BNF treated rats). Format: ADME. In a few lines:
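Liver microsomes pooled from three male Sprague–Dawley rats (140–170 g) given BNF ip (80 mg/kg in corn oil) daily for 3 days, taken on day 4. Microsomal protein 2 mg/mL. Substrate added after 2-min equilibration, 200 μg/mL in acetone, or warfarin also in pH 7.4 phosphate buffer. Incubated 20 min at 37 °C, triplicate. Hydroxy metabolites quantified by GC/MS against deuterated internal standards. Rates given per nmol P-450 per min, mean ±SD.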
`CO[C@@]1(C)C[C@H](c2ccccc2)c2c(c3cccc(O)c3oc2=O)O1`: the RPF was 15.1 pM nM-1.

Turning to `CC(=O)C[C@@H](c1ccc(O)cc1)c1c(O)c2ccccc2oc1=O`, the Metabolism rate turned out to be 13.7 pmol/min/nmol P-450.

As to `COc1c([C@@H](CC(C)=O)c2ccccc2)c(=O)oc2cc(O)ccc12`, the RPF was 31.2 pM nM-1.

In the case of `CO[C@]1(C)C[C@H](c2ccccc2)c2c(c3ccc(O)cc3oc2=O)O1`, the RPF was 12.8 pM nM-1.

With `CO[C@]1(C)C[C@H](c2ccc(O)cc2)c2c(c3ccccc3oc2=O)O1`, the RPF is listed as 52 pM nM-1.

Turning to `COc1c([C@H](CC(C)=O)c2ccc(O)cc2)c(=O)oc2ccccc12`, the RPF is given as 85.3 pM nM-1.

`CC(=O)C[C@@H](c1ccccc1)c1c(O)c2ccc(O)cc2oc1=O` showed a Metabolism rate of 216.8 pmol/min/nmol P-450 and an RPF of 195 pmol/min/nmol.

As for `CO[C@]1(C)C[C@@H](c2ccccc2)c2c(c3cccc(O)c3oc2=O)O1`, the RPF is recorded as 42.8 pM nM-1.

As to `COc1c([C@H](CC(C)=O)c2ccccc2)c(=O)oc2cc(O)ccc12`, the RPF is listed as 8.3 pM nM-1.

Turning to `CO[C@@]1(C)C[C@@H](c2ccccc2)c2c(c3cccc(O)c3oc2=O)O1`, the RPF is 34.6 pM nM-1.

In the case of `COc1c([C@H](CC(C)=O)c2ccccc2)c(=O)oc2ccc(O)cc12`, the RPF is recorded as 11.5 pM nM-1.

`COc1c([C@@H](CC(C)=O)c2ccccc2)c(=O)oc2ccc(O)cc12`: the RPF is 19.1 pM nM-1.

With `COC1(C)C[C@H](c2ccc(O)cc2)c2c(c3ccccc3oc2=O)O1` (some centres undefined), the RPF is 76.2 pM nM-1.

For the compound `COc1c([C@@H](CC(C)=O)c2ccc(O)cc2)c(=O)oc2ccccc12`, the RPF was 47.8 pM nM-1.

As to `CO[C@]1(C)C[C@@H](c2ccccc2)c2c(c3ccc(O)cc3oc2=O)O1`, the RPF was 14.9 pM nM-1.

Turning to `COC1(C)C[C@@H](c2ccccc2)c2c(c3ccc(O)cc3oc2=O)O1` (some centres undefined), the RPF was 13.9 pM nM-1.

As for `COC1(C)C[C@@H](c2ccc(O)cc2)c2c(c3ccccc3oc2=O)O1` (some centres undefined), the RPF is 64.8 pM nM-1.

In the case of `CO[C@]1(C)C[C@@H](c2ccccc2)c2c(c3cc(O)ccc3oc2=O)O1`, the RPF was 24.1 pM nM-1.

For the compound `COC1(C)C[C@@H](c2ccccc2)c2c(c3cc(O)ccc3oc2=O)O1` (some centres undefined), the RPF is 14.8 pM nM-1.

Turning to `CC(=O)C[C@@H](c1ccccc1)c1c(O)c2cc(O)ccc2oc1=O`, the Metabolism rate is on record as 41.2 pmol/min/nmol P-450 and the RPF is 37.1 pmol/min/nmol.

In the case of `CC(=O)C[C@H](c1ccc(O)cc1)c1c(O)c2ccccc2oc1=O`, the Metabolism rate is listed as 22.4 pmol/min/nmol P-450.

Compound `CC(=O)C[C@H](c1ccccc1)c1c(O)c2cc(O)ccc2oc1=O` displayed a Metabolism rate of 113.7 pmol/min/nmol P-450 and an RPF of 102 pmol/min/nmol.

Take `CO[C@]1(C)C[C@@H](c2ccc(O)cc2)c2c(c3ccccc3oc2=O)O1`: the RPF is on record as 73.5 pM nM-1.

For the compound `COC1(C)C[C@H](c2ccccc2)c2c(c3cc(O)ccc3oc2=O)O1` (some centres undefined), the RPF was 20.3 pM nM-1.

Take `COC1(C)C[C@H](c2ccccc2)c2c(c3ccc(O)cc3oc2=O)O1` (some centres undefined): the RPF is reported as 19.3 pM nM-1.

In the case of `CO[C@]1(C)C[C@H](c2ccccc2)c2c(c3cccc(O)c3oc2=O)O1`, the RPF is reported as 14.9 pM nM-1.
